IC50, Activity and Ratio EC50 data for 28 compounds are collected here from ChEMBL document CHEMBL3425486, “Lathyrol diterpenes as modulators of P-glycoprotein dependent multidrug resistance: structure-activity relationship studies on Euphorbia factor L3 derivatives” (J Med Chem, 2015).

As usually defined, the IC50 is the point on the concentration scale where inhibition reaches its midpoint.

A short description of series [1]: Cytotoxicity against human MCF7/ADR cells assessed as reduction in cell viability after 48 hrs by SRB colorimetric assay. To be noted: NCI/ADR-RES. Type of series: functional, cell-based. Summed up: (§1)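 MCF-7 from ATCC and its stepwise ADR-selected resistant subline, grown in RPMI-1640 with 10% FBS and penicillin/streptomycin at 37 °C, 5% CO2. 1 × 10^4 cells/well exposed to graded compound concentrations for 48 h. Cells fixed with 10% TCA, stained with 0.4% SRB in 1% acetic acid, dye extracted with 10 mM Tris base, OD read at 490 nm. Taxol positive control.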
In general terms: The SRB assay estimates cell density from bound dye.

For series [2], the system named is MCF7. Put plainly: Cytotoxicity against human MCF7 cells assessed as reduction in cell viability after 48 hrs by SRB colorimetric assay. Type of series: functional, cell-based. The note with it: MCF7, 48 h. Summed up:
as §1

For series [3], the target named is ATP-dependent translocase ABCB1 (Homo sapiens, UniProt P08183). Put plainly: Inhibition of P-gp in human MCF7/ADR cells assessed as reversal of multidrug resistance by measuring relative enhancement intensity for adriamycin-induced cytotoxicity at 10 uM after 48 hrs by SRB colorimetric assay. Type of series: cell-based. Further details: scale not given: the % may be the effect or the level left. To be noted: nci/adr-res.

Series [4] has as its system NCI/ADR-RES. The series can be described thus: Inhibition of P-gp in human MCF7/ADR cells assessed as reversal of multidrug resistance at 10 uM by measuring ratio of EC50(adriamycin)/EC50(adriamycin + compound) after 48 hrs by SRB colorimetric assay. Type of series: cell-based.

Bounds are passed on as bounds.

ATP-dependent translocase ABCB1, sequence (P08183 whole entry): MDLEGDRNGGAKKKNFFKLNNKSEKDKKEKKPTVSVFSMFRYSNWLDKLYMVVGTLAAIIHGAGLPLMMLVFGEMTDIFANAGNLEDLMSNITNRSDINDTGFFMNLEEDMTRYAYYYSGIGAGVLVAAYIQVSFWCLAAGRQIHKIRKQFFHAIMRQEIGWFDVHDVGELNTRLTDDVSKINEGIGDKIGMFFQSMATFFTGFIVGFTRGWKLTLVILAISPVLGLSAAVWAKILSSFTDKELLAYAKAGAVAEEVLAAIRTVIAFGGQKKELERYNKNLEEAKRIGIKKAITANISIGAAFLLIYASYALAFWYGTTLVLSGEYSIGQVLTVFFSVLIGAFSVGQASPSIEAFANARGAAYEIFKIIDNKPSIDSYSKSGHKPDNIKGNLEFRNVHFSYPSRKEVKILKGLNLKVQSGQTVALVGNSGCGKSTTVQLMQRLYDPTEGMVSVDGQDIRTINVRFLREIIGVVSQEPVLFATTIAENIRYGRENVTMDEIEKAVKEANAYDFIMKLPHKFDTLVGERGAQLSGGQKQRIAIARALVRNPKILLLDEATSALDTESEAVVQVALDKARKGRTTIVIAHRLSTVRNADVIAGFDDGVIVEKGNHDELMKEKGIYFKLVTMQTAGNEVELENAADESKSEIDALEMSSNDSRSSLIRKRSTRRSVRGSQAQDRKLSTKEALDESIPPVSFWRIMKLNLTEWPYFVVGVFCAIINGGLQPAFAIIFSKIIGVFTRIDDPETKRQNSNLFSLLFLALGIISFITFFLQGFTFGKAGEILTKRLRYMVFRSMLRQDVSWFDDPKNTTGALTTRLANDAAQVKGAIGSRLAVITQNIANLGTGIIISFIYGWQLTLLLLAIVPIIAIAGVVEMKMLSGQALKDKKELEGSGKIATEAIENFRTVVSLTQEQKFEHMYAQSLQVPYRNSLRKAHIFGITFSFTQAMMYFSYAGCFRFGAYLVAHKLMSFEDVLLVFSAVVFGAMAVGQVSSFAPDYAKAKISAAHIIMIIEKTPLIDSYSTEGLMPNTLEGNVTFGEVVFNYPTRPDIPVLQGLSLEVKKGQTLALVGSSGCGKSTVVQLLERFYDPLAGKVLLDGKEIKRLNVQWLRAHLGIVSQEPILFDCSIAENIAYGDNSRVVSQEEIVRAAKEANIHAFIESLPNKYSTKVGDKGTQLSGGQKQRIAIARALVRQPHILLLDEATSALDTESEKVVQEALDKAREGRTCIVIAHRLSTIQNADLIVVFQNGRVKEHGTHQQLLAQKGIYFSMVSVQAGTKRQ

With `C=C1CC[C@H]2[C@@H](/C=C(\C)C(=O)[C@@]3(O)C[C@H](C)[C@H](O)[C@@H]3[C@H]1OC(=O)CCCC)C2(C)C`, the figures for the IC50 in series [1] and in series [2] were 57.9 µM and 13.1 µM, respectively. In series [3], the Activity stood at 0.1%. The Ratio EC50 in series [4] was found to be 0.8.
For the compound `C=C1CC[C@H]2[C@@H](/C=C(\C)C(=O)[C@@]3(O)C[C@H](C)[C@H](OC(C)=O)[C@@H]3[C@H]1OC(C)=O)C2(C)C`, the values for the IC50 in series [1] and in series [2] were 41 µM and 21.6 µM, respectively. For the same compound, the Activity in series [3] is reported as 4.7%. For the same compound, the Ratio EC50 in series [4] was 4.1.
Consider `C=C1CC[C@H]2[C@@H](/C=C(\C)C(=O)[C@@]3(O)C[C@H](C)[C@H](OC(=O)/C=C/c4ccccc4)[C@@H]3[C@H]1OC(=O)c1ccccc1)C2(C)C`, for which the values for the IC50 in series [1] and in series [2] were 42.1 µM and 14.2 µM, respectively. Moreover, the Activity in series [3] is listed as 12.1%. Also, the Ratio EC50 in series [4] came out at 9.8.
Taken in the same sequence, the figures for `C=C1CC[C@H]2[C@@H]([C@@H]3O[C@]4(C[C@H](C)[C@H](OC(=O)CCc5ccccc5)[C@@H]4[C@H]1OC(=O)CCc1ccccc1)C(=O)[C@H]3C)C2(C)C` were above 100 µM, 46.8 µM, 6.9% and 1.2.
Taken in the same sequence, the figures for `C=C1CC[C@H]2[C@@H](/C=C(\C)C(=O)[C@@]3(O)C[C@H](C)[C@H](OC(=O)Cc4ccccc4)[C@@H]3[C@H]1OC(=O)Cc1ccccc1)C2(C)C` were 36.3 µM, 8.93 µM, 9.5% and 2.6.
Turning to `C=C1CC[C@H]2[C@@H](/C=C(\C)C(=O)[C@@]3(O)C[C@H](C)[C@H](O)[C@@H]3[C@H]1O)C2(C)C`, the IC50 in series [1] turned out to be 59.6 µM; in series [2], 34 µM. Also, the Activity in series [3] is 7.3%. Further, in series [4], the Ratio EC50 was determined as 3.
Take `C=C1CC[C@H]2[C@@H](/C=C(\C)C(=O)[C@@]3(O)C[C@H](C)[C@H](OC(=O)Cc4cccc5ccccc45)[C@@H]3[C@H]1OC(=O)Cc1cccc3ccccc13)C2(C)C`: the IC50 is above 100 µM in series [1] and 13.4 µM in series [2]. The Activity in series [3] amounted to 10.1%. In addition, in series [4], the Ratio EC50 was found to be 1.4.
Take `C=C1CC[C@H]2[C@@H]([C@@H]3O[C@]4(C[C@H](C)[C@H](OC(=O)CCCCC)[C@@H]4[C@H]1OC(=O)CCCCC)C(=O)[C@H]3C)C2(C)C`: the IC50 in series [1] was above 100 µM; in series [2], 48.1 µM. The Activity in series [3] is listed as 6.8%. In addition, in series [4], the Ratio EC50 is 7.
For `C=C1CC[C@H]2[C@@H](/C=C(\C)C(=O)[C@@]3(O)C[C@H](C)[C@H](O)[C@@H]3[C@H]1OC(=O)Cc1ccccc1)C2(C)C` the same measures were 42.9 µM, 14.8 µM, 9.6% and 7.4.
On to `C=C1CC[C@H]2[C@@H](/C=C(\C)C(=O)[C@@]3(O)C[C@H](C)[C@H](O)[C@@H]3[C@H]1OC(=O)C(C)C)C2(C)C`, for which the figures for the IC50 in series [1] and in series [2] were 66.3 µM and 17 µM, respectively. Further, the Activity in series [3] stood at 10.1%. For the same compound, in series [4], the Ratio EC50 turned out to be 3.2.
`C=C1CC[C@H]2[C@@H]([C@@H]3O[C@]4(C[C@H](C)[C@H](OC(=O)Cc5ccccc5)[C@@H]4[C@H]1OC(=O)Cc1ccccc1)C(=O)[C@H]3C)C2(C)C`: the IC50 in series [1] is above 100 µM; in series [2], 28.5 µM. In addition, the Activity in series [3] came to 11.6%. Moreover, the Ratio EC50 in series [4] amounted to 2.1.
For `C=C1CC[C@H]2[C@@H](/C=C(\C)C(=O)[C@@]3(O)C[C@H](C)[C@H](OC(=O)CC)[C@@H]3[C@H]1OC(=O)CC)C2(C)C` the same measures were 45 µM, 18.6 µM, 4.6% and 2.8.
For `C=C1CC[C@H]2[C@@H](/C=C(\C)C(=O)[C@@]3(O)C[C@H](C)[C@H](O)[C@@H]3[C@H]1OC(=O)c1ccccc1)C2(C)C` the same measures were 55.3 µM, 11.6 µM, 7.5% and 1.5.
Consider `C=C1CC[C@H]2[C@@H](/C=C(\C)C(=O)[C@@]3(O)C[C@H](C)[C@H](O)[C@@H]3[C@H]1OC(=O)c1cccnc1)C2(C)C`, for which the IC50 came to 19.3 µM in series [1] and 17.3 µM in series [2]. The Activity in series [3] worked out at 10.3%. For the same compound, in series [4], the Ratio EC50 turned out to be 2.3.
As to `C=C1CC[C@H]2[C@@H](/C=C(\C)C(=O)[C@@]3(O)C[C@H](C)[C@H](O)[C@@H]3[C@H]1OC(C)=O)C2(C)C`, the results for the IC50 in series [1] and in series [2] were 80.7 µM and 26.6 µM, respectively. Also, in series [3], the Activity was 7.1%. In addition, the Ratio EC50 in series [4] stood at 1.9.
For `C=C1CC[C@H]2[C@@H]([C@@H]3O[C@]4(C[C@H](C)[C@H](OC(=O)Cc5ccccc5)[C@@H]4[C@H]1OC(=O)Cc1ccccc1)C(=O)[C@@H]3C)C2(C)C` the same measures were 55 µM, 28.5 µM, 4% and 1.6.
Taken in the same sequence, the figures for `C=C1CC[C@H]2[C@@H]([C@@H]3O[C@]4(C[C@H](C)[C@H](OC(=O)CCC)[C@@H]4[C@H]1OC(=O)CCC)C(=O)[C@H]3C)C2(C)C` were above 100 µM, 19.1 µM, 7.7% and 3.
Turning to `C=C1CC[C@H]2[C@@H](/C=C(\C)C(=O)[C@@]3(O)C[C@H](C)[C@H](OC(=O)CC)[C@@H]3[C@H]1OC(=O)Cc1ccccc1)C2(C)C`, the values for the IC50 in series [1] and in series [2] were 76 µM and 9.57 µM, respectively. Further, in series [3], the Activity is reported as 9.3%. The Ratio EC50 in series [4] was 8.1.
On to `C=C1CC[C@H]2[C@@H](/C=C(\C)C(=O)[C@@]3(O)C[C@H](C)[C@H](O)[C@@H]3[C@H]1OC(=O)/C=C/c1ccccc1)C2(C)C`, for which the IC50 in series [1] worked out at 58.8 µM; in series [2] it was 8.24 µM. For the same compound, the Activity in series [3] is 9.1%. For the same compound, the Ratio EC50 in series [4] is 2.7.
For `C=C1CC[C@H]2[C@@H](/C=C(\C)C(=O)[C@@]3(O)C[C@H](C)[C@H](OC(=O)c4ccccc4)[C@@H]3[C@H]1OC(=O)Cc1cccc3ccccc13)C2(C)C` the same measures were above 100 µM, 4.16 µM, 11.1% and 4.
As to `C=C1CC[C@H]2[C@@H]([C@@H]3O[C@]4(C[C@H](C)[C@H](OC(=O)Cc5cccc6ccccc56)[C@@H]4[C@H]1OC(=O)Cc1cccc4ccccc14)C(=O)[C@H]3C)C2(C)C`, the IC50 in series [1] was above 100 µM; in series [2], 84.9 µM. Further, in series [3], the Activity stood at 10.4%. Besides, the Ratio EC50 in series [4] was found to be 1.4.
Regarding `C=C1CC[C@H]2[C@@H](/C=C(\C)C(=O)[C@@]3(O)C[C@H](C)[C@H](O)[C@@H]3[C@H]1OC(=O)CCc1ccccc1)C2(C)C`, the values for the IC50 in series [1] and in series [2] were 23.4 µM and 11 µM, respectively. Further, in series [3], the Activity was found to be 11.6%. Besides, the Ratio EC50 in series [4] is 3.5.
On to `C=C1CC[C@H]2[C@@H](/C=C(\C)C(=O)[C@@]3(O)C[C@H](C)[C@H](OC(=O)CCc4ccccc4)[C@@H]3[C@H]1OC(=O)CCc1ccccc1)C2(C)C`, for which the IC50 is above 100 µM in series [1] and 28.7 µM in series [2]. Also, the Activity in series [3] worked out at 6%. For the same compound, the Ratio EC50 in series [4] amounted to 1.3.
Taken in the same sequence, the figures for `C=C1CC[C@H]2[C@@H](/C=C(\C)C(=O)[C@@]3(O)C[C@H](C)[C@H](O)[C@@H]3[C@H]1OC(=O)CC)C2(C)C` were 53.5 µM, 32.1 µM, 11.3% and 2.3.
For `C=C1CC[C@H]2[C@@H]([C@@H]3O[C@]4(C[C@H](C)[C@H](OC(=O)CCc5ccccc5)[C@@H]4[C@H]1OC(=O)CCc1ccccc1)C(=O)[C@@H]3C)C2(C)C` the same measures were 40.1 µM, 14.2 µM, 8.3% and 1.6.
Taken in the same sequence, the figures for `C=C1CC[C@H]2[C@@H](/C=C(\C)C(=O)[C@@]3(O)C[C@H](C)[C@H](O)[C@@H]3[C@H]1OC(=O)CC(C)C)C2(C)C` were 60.8 µM, 14.8 µM, 4.7% and 4.1.
As for `C=C1CCC(=C(C)C)[C@H]2C[C@@H](C)C(=O)[C@@]3(C[C@H](C)[C@H](OC(C)=O)[C@@H]3[C@H]1OC(C)=O)O2`, the IC50 in series [1] came to 65.2 µM; in series [2], 45.8 µM. Further, the Activity in series [3] is on record as 2.4%. Further, the Ratio EC50 in series [4] was determined as 1.9.
Taken in the same sequence, the figures for `C=C1CC[C@H]2[C@@H]([C@@H]3O[C@]4(C[C@H](C)[C@H](OC(=O)c5ccccc5)[C@@H]4[C@H]1OC(=O)c1ccccc1)C(=O)[C@@H]3C)C2(C)C` were above 100 µM, 25.2 µM, 6.8% and 3.2.
